Sampled rows, rich in hits. Any-hit rate of the full collection: about 2.2%.
SIRT5 inh = sirtuin-5 (human) deacylase inhibition | Q9NXA8 | Purified SirT5, succinyl-peptide AMC, trypsin-coupled fluorescence | inhibition, % at 15 µM | hit rate 1.1% among 330,000 | AID 652115; in the data active = inhibition above about 15%
FGF22 binding = binders of recombinant human FGF22 by thermal shift. Q9HCT0. SYPRO orange fluorescence; percent of sucrose octasulfate shift, DMSO zero. activity (Tm shift, normalised), % at 9.99 µM. hit rate 1.5% among 340,000. AID 651658;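 active = mean Tm shift, scaled 0 neutral to 100 positive control, at about 1.3% or above, every replicate too, limit read from the data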
FN deposition inh = fibronectin deposition inhibition; AID 743247; inhibition, % at 12.6 µM; AH1F fibroblasts, Alexa488-fibronectin deposition fluorescence, overnight; hit rate 0.086% among 350,000;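 active = mean inhibition across replicates of 30% or more, regardless of how many single replicates reach that level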;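 also: positive control wells lacked labelled fibronectin entirely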
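material = AH1F fibroblast monolayer depositing Alexa488-labelled fibronectin into matrix | amount = 10000 AH1F cells/well | buffer or medium = DMEM plus 2% serum, read in PBS | incubation = 1 h cell adhesion before compound, then overnight fibronectin incubation | detection = fluorescence at 485 nm excitation, 525 nm emission | evaluation = percent inhibition as loss of matrix-bound fibronectin fluorescence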
ERAP1 inh = blocks human ERAP1 aminopeptidase activity; recombinant ERAP1, Leu-AMC fluorescence, 60 min; inhibition, % at 10.7 µM; hit rate 0.15% among 340,000; AID 652197;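 active = mean replicate inhibition of at least 30%, or all replicates individually reaching that 30% level; inactive = mean below 30% and not every replicate reaching it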;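 also: 0% = neutral control wells and 100% = L-leucinethiol positive control wells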
Target sequence (Q9NZ08 whole entry, looked up): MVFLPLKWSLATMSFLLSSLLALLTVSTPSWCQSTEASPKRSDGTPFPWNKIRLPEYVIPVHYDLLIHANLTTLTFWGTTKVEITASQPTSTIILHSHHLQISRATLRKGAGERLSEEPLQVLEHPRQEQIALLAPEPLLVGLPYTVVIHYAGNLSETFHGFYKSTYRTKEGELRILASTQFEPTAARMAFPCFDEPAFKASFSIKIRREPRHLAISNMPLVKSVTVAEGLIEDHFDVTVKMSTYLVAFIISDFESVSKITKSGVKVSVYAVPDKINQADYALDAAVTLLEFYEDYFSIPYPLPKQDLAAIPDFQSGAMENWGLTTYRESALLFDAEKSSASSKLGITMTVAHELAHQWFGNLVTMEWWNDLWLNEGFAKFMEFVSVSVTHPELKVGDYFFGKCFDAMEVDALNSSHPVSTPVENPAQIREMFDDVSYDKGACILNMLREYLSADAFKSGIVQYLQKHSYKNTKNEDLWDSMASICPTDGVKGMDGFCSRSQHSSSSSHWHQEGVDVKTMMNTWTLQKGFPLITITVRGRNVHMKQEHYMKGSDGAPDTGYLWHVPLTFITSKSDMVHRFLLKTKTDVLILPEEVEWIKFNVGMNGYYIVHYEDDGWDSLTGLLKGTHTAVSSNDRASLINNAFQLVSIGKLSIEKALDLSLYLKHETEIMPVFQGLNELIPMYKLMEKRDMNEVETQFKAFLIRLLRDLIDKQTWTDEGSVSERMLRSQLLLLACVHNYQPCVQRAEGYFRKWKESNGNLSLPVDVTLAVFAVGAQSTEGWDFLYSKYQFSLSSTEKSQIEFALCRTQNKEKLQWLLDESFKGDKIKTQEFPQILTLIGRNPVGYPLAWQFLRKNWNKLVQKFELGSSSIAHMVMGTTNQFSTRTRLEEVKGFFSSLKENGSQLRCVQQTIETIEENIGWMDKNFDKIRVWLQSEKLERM
PGC1a acetyl inh = modulators of PGC1a acetylation; U2OS PGC1a acetylation, AlphaScreen anti-acetyl-lysine; with virally co-expressed GCN5 acetyltransferase; hit rate 0.17% among 350,000; inhibition, % at 15.6 µM;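 active = every replicate shows inhibition of at least 40%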;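 also: 0% = neutral control wells and 100% = positive control wells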
Active calls of the source: *; . = not tested or not shown; ! = not active in a repeat.

SMILES	SIRT5 inh	FGF22 binding	FN deposition inh	ERAP1 inh	PGC1a acetyl inh
Cc1ccccc1-c1ccc([C@H]2[C@H](CO)N3CCCCN(S(=O)(=O)c4ccc(F)cc4)C[C@@H]23)cc1	21*	0	.	.	-12
COc1ccc(S(=O)(=O)NNC(=O)c2ccccc2-n2cccc2)cc1	-3	43*	8	4	0
COc1ccc(S(=O)(=O)N(C)C[C@@H]2OCCCC[C@H](C)Oc3ccc(NS(=O)(=O)c4ccc(F)cc4)cc3C(=O)N([C@H](C)CO)C[C@H]2C)cc1	19*	0	6	-1	-1
C[C@H](CO)N1C[C@H](C)[C@H](CN(C)Cc2ccccc2)Oc2cc(C#Cc3ccccn3)ccc2S1(=O)=O	3	0	3	0	-23
CCc1ccc(NC(=O)NNC(=O)CCc2ccccc2)cc1	-1	0	.	1	.
C[C@H](NC(=O)C[C@@H]1CC[C@H]2[C@@H](COC[C@@H](O)CN2Cc2ccc(C(F)(F)F)cc2)O1)c1ccccc1	17*	0	-11	-2	-5
CN(C)c1ccc(/C=C/c2cc[n+](C)cc2)cc1	.	.	.	.	9
COc1ccc(/C=C/C(=O)c2ccc(OC)cc2OC)cc1	-1	0	.	0	14
CC(=O)Nc1ncc2c(n1)CC(c1ccco1)CC2=O (stereo not given)	16*	.	-4	-2	20
CCC(=O)N1CC2(CCN(Cc3nccs3)CC2)c2c(n(C)c3cc(OC)ccc23)[C@H]1CO	.	0	.	-1	3
CCCCCCn1c(=O)n2n(c1=O)C[C@]1(OC(=O)Nc3cccs3)CN(S(=O)(=O)c3ccc(C)cc3)C[C@]1(O)C2	-2	0	4	-3	7
NCCCn1c(C(=O)c2cc(Cl)c(N)c(Cl)c2)c2ccc([N+](=O)[O-])cc2[n+]1[O-]	.	0	-6	.	54*
O=C(C[C@@H]1C=C[C@@H](NC(=O)Nc2ccc(C(F)(F)F)cc2)[C@@H](CO)O1)NCCN1CCCC1	1	-1	2	1	14
CCOC(=O)[C@]12CCC=C1N(Cc1ccc(Cl)cc1Cl)C(=O)[C@H](CC(=O)NCc1cccc(C(F)(F)F)c1)C2	-7	1.4*	8	0	.
CN1C(=O)c2cc(NC(=O)c3ccc(F)cc3)ccc2OC[C@H]2O[C@H](CC(=O)NCC3CCCCC3)CC[C@H]21	6	0	.	2	-7
O=C(O)CCCCCNC(=O)/C=C/c1ccco1	-3	0	1	6	2
c1ccc(-c2nc(-c3cccs3)[nH]c2-c2ccccc2)cc1	15*	0	.	1	-32
O=Cc1ccc2noc(-c3ccc(F)cc3)c2c1	.	.	3	.	.
C[C@@H]1CCCCO[C@@H](CN(C)C)[C@H](C)CN([C@@H](C)CO)C(=O)c2cc(NS(C)(=O)=O)ccc2O1	0	0	-1	1	-3
C[C@H]1CCCCO[C@H](CN(C)Cc2ccncc2)[C@@H](C)CN([C@@H](C)CO)C(=O)c2cc(NS(=O)(=O)c3ccccc3)ccc2O1	-8	0	1	-1	73*!
CCC(=O)N1[C@H](CO)[C@@H](c2ccc(-c3ccccc3)cc2)[C@@H]1CN(C)C(C)=O	.	.	13	.	5
C[C@H](CO)N1C[C@H](C)[C@@H](CN(C)S(=O)(=O)c2ccc(Cl)cc2)OCCCC[C@H](C)Oc2ccc(NC(=O)Nc3ccc4c(c3)OCO4)cc2C1=O	1	0	-4	-3	-4
Cc1ccc(O)c(-c2cc(-c3cccc(Br)c3)n[nH]2)c1	1	0	37*	6	.
CCc1ccc(C(=O)Nc2cccnc2Oc2ccc(Cl)cc2)cc1	0	0	5	-2	87*
CCC(=O)N1C[C@H](C)[C@H](OC)CN(C)C(=O)c2cc(NC(=O)COC)ccc2OC[C@H]1C	.	0	-22	-2	1
Cc1ccc(/C=C/C(=O)O)cc1S(=O)(=O)NCc1ccco1	-3	43*	0	-4	11
CC(C)CNC(=S)N1CCN(Cc2ccc3c(c2)OCO3)CC1	0	0	11	1	-4
